Screens from PubChem.
RAM network inh: inhibitors of the yeast RAM network, primary screen, dse1pr::URA3 reporter, 5-FOA selection; S. cerevisiae dse1pr::URA3 reporter, 5-FOA growth OD615, 2 d; analog-sensitive cbk1-as2 kinase mutant strain; inhibition, % at 50 µM; hit rate 1.8% among 190,000;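 active = inhibition above a set limit, 3 SD over mean compound inhibition, cut at about 8.4% in these data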;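 also: 0% = DMSO-only wells with no growth and 100% = 10 µM 1-NA-PP1 full growth; inhibition rescues growth on 5-FOA so higher OD means more RAM inhibition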
Yeast life ext: compounds extending yeast replicative lifespan, primary screen, S. cerevisiae, OD615; S. cerevisiae growth with nicotinamide; deaD strain in restrictive glucose medium; inhibition of the nicotinamide effect, % at 10 µM; hit rate 0.68% among 130,000; AID 775, 2007;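 active = inhibition above a set limit, placed 3 SD over the median of all compounds, cut at about 26% in these data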;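 also: 0% = nicotinamide-treated wells and 100% = cells grown without nicotinamide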
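Test system – modified budding yeast, DeaD strain · Compound – single dose 10 µM compound, 0.25% DMSO · Times – culture preincubation 4 h, compound exposure 48 h, both 30 °C · Detection – optical density (absorbance) at 615 nm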
BB579 growth dn: growth inhibitors of yeast BB579 in restrictive medium, primary screen, yeast lifespan-shortening project, S. cerevisiae; OD615, 48 h; inhibition, % at 10 µM; AID 804, 2007; hit rate 0.51% among 140,000;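 active = inhibition above a set limit, 3 SD over the mean compound inhibition, cut at about 44% in these data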
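Detection: OD615 turbidity measurement; Material: Saccharomyces cerevisiae DeaD strain BB579, replicative lifespan model yeast; Timing: 48 h exposure, 30 °C; Doses: single 10 µM dose; Medium: CSMM-D restrictive synthetic medium containing dextrose (glucose); Controls: amphotericin B at 10 µg/mL as positive control.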
WT yeast gro inh: growth inhibition of WT strain, primary screen, mitochondrial fusion inhibitor project, WT and mutant strains, chemical genetic. mitochondrial fusion phenotypic screen. inhibition, % at 10 µM. hit rate 2.1% among 190,000. AID 1362, 2008; in the data active = inhibition above about 58%; tested in S. cerevisiae
An asterisk follows results filed as active; x = no result shown. Shown are actives, neighbours in structure and some others; about 4.3% of the full set was active somewhere.

SMILES	RAM network inh	Yeast life ext	BB579 growth dn	WT yeast gro inh
O=C(Cc1ccccc1)NCCc1cn2ccsc2n1	0	2	49*	5
CC(=O)CC(c1ccccc1)S(=O)(=O)c1ccc(C)cc1 (centres undefined)	2	-7	10	-20
CC(C)[C@@H](C(=O)N1CCNCC1)n1cc(CCO)nn1	-1	x	x	-5
ClC(Br)=C(n1cnc2ccccc21)n1cnc2ccccc21	0	41*	-53	14
O=C(NCc1ccccc1)c1ccc(Br)o1	1	-3	-19	-12
CCN(CC)Cc1c(O)c(Cl)cc2c(C)c(C)c(=O)oc12	1	88*	-66	3
O=C(NCC1CCCO1)C(c1cccs1)N(C(=O)c1ccc(CN2CCOCC2)o1)c1ccc(Cl)cc1 (centres undefined)	-1	5	0	3
c1cncc(-c2nnc(-c3cccnc3)nn2)c1	1	5	53*	14
N#CC1=C(N)C2=CCCC[C@H]2[C@H](c2ccccc2)C1(C#N)C#N	1	4	-3	12
Cc1ccc(NC(=O)C2C(C(=O)O)C3C=CC2C32CC2)cc1 (centres undefined)	-1	-9	-4	1
O=S(Cc1ccc(Br)cc1)Cc1nnc(SCc2c(F)cccc2Cl)n1-c1ccccc1 (centres undefined)	0	5	-20	77*
O=C1C(=C(O)c2ccccc2)C(=O)c2ccccc21	-1	42*	-40	7
Cc1cccc(C)c1OCCn1nc(C(=O)O)c2ccccc2c1=O	10*	-3	-14	-12
CCCCC(=O)NNC(=S)NC(=O)CCC	-1	x	78*	23
Cc1cc(N/N=C/c2ccc(O)c(C)c2O)nc(-c2ccccc2O)n1	0	-8	-32	76*
CCOc1ccc(C2=C(C=Nc3c(C)n(C)n(-c4ccccc4)c3=O)C(c3ccc(F)cc3)c3ccccc3O2)cc1 (centres undefined)	8.5*	-3	-49	17
CCc1ccccc1NC(=S)N=Nc1c(O)n(C)c2ccc(S(=O)(=O)N3CCOCC3)cc12	7	15	-53	72*
CCc1ccc(CCC(=O)Nc2ccccc2C(=O)O)o1	-1	-21	-1	77*
COc1ccc(S(=O)(=O)N2CCC(C(=O)Nc3ccc4c(c3)OCCO4)CC2)cc1OC	11*	-5	-34	2
COc1cccc(NC(=O)COC(=O)c2ccc(S(=O)(=O)NCc3ccco3)cc2)c1	4	-7	-84	5
Cc1[nH]c2ccccc2c1N=Nc1ccccc1F	-1	x	x	72*
CCOC(=O)c1cc(C(=O)c2cccs2)n2ccc(C(C)=O)cc12	8.5*	-8	-40	-8
Cc1ccc(CC(=O)N2CCN(c3cccc(C(F)(F)F)c3)CC2)cc1	4	-15	-29	0
O=C(NCc1ccccn1)C1CCCCC1	1	x	x	5
COc1ccc(C(CCc2ccc(C)o2)NC(=O)Nc2ccc(OC)cc2OC)cc1 (centres undefined)	10*	-12	-7	21
SMILES	RAM network inh	Yeast life ext	BB579 growth dn	WT yeast gro inh
COC(=O)c1ccc(CSc2nc3ccccc3c(=O)n2CC(C)C)o1	9.1*	-13	-42	58*
CCCCC(=O)NC(=S)NNC(=O)CC#N	-1	-4	-2	x
COc1ccc2c(c1)-c1nc(NC(=O)c3cccs3)sc1CC2	3	-17	-52	72*
OCC1(Cc2ccccc2)CCCN(Cc2ccn[nH]2)C1 (centres undefined)	3	x	x	-13
CC1CCCN(c2nc3ccccc3nc2C(C#N)C(=O)OC2CCCCC2)C1 (centres undefined)	2	64*	-26	46
CCN(CC)Cc1c(O)c(Cl)cc2c(C)cc(=O)oc12	0	x	x	1
COC(=O)C1=C(C)N(CCc2ccccc2)C(=O)/C1=C\c1ccco1	11*	16	-42	-5
NC(=O)c1cc(Br)cc2c3c([nH]c12)CCCC3	-1	-7	-24	66*
CCOC(=O)C1(Cc2cccc(F)c2)CCN(Cc2cnn(CC)c2C)CC1	0	x	x	-6
Cc1ccc(C(=C2C3C=CC2C2C(=O)NC(=O)C32)c2ccc(C)cc2)cc1 (centres undefined)	6	-7	-56	83*
CCN1C(=O)/C(=C/c2ccc(C)s2)SC1=Nc1ccc(OC)cc1	9.1*	-11	-26	17
Fc1cccc(-c2cc3nc4c(c(N5CCOCC5)n3n2)CCCC4)c1	-1	-24	14	-1
CC1=C/C(=N\OS(=O)(=O)c2ccccc2)C(C(C)C)=CC1=O	0	-12	100*	98
COc1cccc(CN2C(=O)C3CCCN3c3ccc(S(=O)(=O)N4CCOCC4)cc32)c1 (centres undefined)	4	-22	-10	-12
